≈ marks a conversion by molar mass, not a printed value.
Columns and labels:
[1] = Antiinflammatory activity in human neutrophils assessed as inhibition of fMLP-induced superoxide anion production; type: functional, cell-based; details: Neutrophil
[2] = Antiinflammatory activity in human neutrophils assessed as inhibition of […] superoxide anion production; type: functional, cell-based; details: Neutrophil
[3] = molecular target: T1, Nitric oxide synthase, inducible (Mus musculus) (UniProt P29477); experiment: Inhibition of iNOS-mediated NO production in LPS-stimulated mouse RAW264.7 cells after 24 hrs by Griess reagent method relative to control; type: cell-based
T1 sequence (whole entry): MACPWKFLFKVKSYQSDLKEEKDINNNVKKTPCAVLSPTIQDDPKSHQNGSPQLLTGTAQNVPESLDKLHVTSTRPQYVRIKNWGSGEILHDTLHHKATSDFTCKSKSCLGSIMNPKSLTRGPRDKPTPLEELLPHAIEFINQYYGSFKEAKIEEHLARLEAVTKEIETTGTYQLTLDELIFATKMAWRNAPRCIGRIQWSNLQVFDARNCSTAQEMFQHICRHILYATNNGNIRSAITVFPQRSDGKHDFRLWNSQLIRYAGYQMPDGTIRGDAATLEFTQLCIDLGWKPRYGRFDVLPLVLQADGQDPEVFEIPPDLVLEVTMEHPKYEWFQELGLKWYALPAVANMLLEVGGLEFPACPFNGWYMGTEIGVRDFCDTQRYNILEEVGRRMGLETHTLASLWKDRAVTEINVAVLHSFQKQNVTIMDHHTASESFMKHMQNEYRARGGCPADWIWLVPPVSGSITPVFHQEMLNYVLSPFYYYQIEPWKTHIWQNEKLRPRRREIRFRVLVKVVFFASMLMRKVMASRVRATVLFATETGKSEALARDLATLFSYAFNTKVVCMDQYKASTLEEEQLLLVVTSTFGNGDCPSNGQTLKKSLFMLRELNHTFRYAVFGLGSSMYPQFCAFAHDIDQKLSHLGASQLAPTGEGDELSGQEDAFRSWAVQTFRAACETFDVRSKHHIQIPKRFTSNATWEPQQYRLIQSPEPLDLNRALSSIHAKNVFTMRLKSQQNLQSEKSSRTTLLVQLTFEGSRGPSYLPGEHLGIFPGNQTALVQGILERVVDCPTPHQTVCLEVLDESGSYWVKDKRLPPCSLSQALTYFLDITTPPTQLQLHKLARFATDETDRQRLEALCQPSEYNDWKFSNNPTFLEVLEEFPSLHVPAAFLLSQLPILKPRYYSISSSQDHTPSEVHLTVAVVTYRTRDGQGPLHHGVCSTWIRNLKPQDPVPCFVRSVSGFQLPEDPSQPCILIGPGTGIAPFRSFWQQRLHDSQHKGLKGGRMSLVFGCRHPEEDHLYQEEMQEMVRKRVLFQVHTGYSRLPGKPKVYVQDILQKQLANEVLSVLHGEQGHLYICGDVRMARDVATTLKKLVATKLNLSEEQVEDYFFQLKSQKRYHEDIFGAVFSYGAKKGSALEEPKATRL
Outline: (§1)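 RAW 264.7 murine macrophages in DMEM with 10% FCS were grown to confluence for 24 h, then held serum-free for 4 h. Test agent, or 0.1% DMSO vehicle, was given with LPS (200 ng/mL) for 24 h. Supernatant nitrite was measured with Griess reagent (10 min, room temperature) at A550 against a NaNO2 standard curve. % inhibition is relative to vehicle+LPS; Emax at 100 μM; IC50 = concentration giving 50% Emax; n = 4−6.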

[4] = molecular target: T2, Nitric oxide synthase, inducible (Mus musculus, UniProt P29477); experiment: Inhibition of iNOS-mediated NO production in LPS-stimulated mouse RAW264.7 cells after 24 hrs by Griess reagent method; type: cell-based; outline: as §1
T2 sequence (P29477 whole entry): T1 sequence (whole entry)

[5] = Cytotoxicity against mouse RAW264.7 cells assessed as reduction in cell viability after 3 hrs by alamar blue assay; type: cell-based
Outline: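 Viability was tested in the same RAW 264.7 wells after the supernatant was removed for nitrite. 10% AlamarBlue in DMEM was added and the plates incubated at 37 °C. Absorbance was read at 570/600 nm against cell-free blanks, with LPS+vehicle wells set as 100% viability. CC50 = concentration lowering viability by 50%; mean ± SE.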

[6] = molecular target: T1, Nitric oxide synthase, inducible (Mus musculus); experiment: Inhibition of iNOS-mediated NO production in LPS-stimulated mouse RAW264.7 cells at 25 uM after 24 hrs by Griess reagent method relative to control; type: cell-based
Outline: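 Confluent RAW 264.7 cells, serum-starved 4 h, received test agent at 25 μM, or 0.1% DMSO vehicle, together with LPS (200 ng/mL) for 24 h. Supernatant nitrite was read by Griess reaction, A550, against a NaNO2 standard curve. Result is maximal inhibition expressed as % of vehicle+LPS nitrite; n = 4−6.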

RAW264.7 = experiment: Cytotoxicity against mouse RAW264.7 cells assessed as reduction in cell viability at 50 uM after 3 hrs by alamar blue assay; type: cell-based; details: raw264.7, 3 h

Cc1coc2c1[C@H]1C=C(CC[C@@H]3O[C@@]3(C)C2)C(=O)O1 [PSEUDONEOLINDERANE]
IC50 [1]: 3.21 µg/mL (≈ 12.3 µM)
IC50 [2]: 3.21 µg/mL (≈ 12.3 µM)

COc1cc(O)c2c(c1)O[C@H](c1ccc(O)cc1)CC2=O [SAKURANETIN]
Emax [3]: 85.2%
IC50 [4]: 19.6 µM
CC50 at 3 h [5]: > 100 µM

COc1cc(O)c2c(=O)c(-c3ccc(O)cc3)coc2c1 [PRUNETIN]
Emax [3]: 94.8%
IC50 [4]: 10.5 µM
CC50 at 3 h [5]: > 100 µM

N=C(NCCC[C@H](N)C(=O)O)N[N+](=O)[O-] [NITROARGININE]
Emax [3]: 41.2%
IC50 [4]: 144 µM
CC50 at 3 h [5]: > 100 µM

COc1cc2c([nH]c3ccc(O)cc32)c(Cc2ccc(O)cc2)n1 [DAIBUCARBOLINE A]
Emax [3]: 96.1%
inhibition [3]: Dose-dependent effect
IC50 [4]: 18.4 µM
CC50 at 3 h [5]: 94.8 µM

N=C(N)NN [PIMAGEDINE]
Emax [3]: 83.5%
IC50 [4]: 28.5 µM
CC50 at 3 h [5]: > 100 µM

C/C1=C\CCC2=C[C@@H](OC2=O)c2c(C)coc2C1 [LINDERALACTONE]
IC50 [1]: 8.48 µg/mL (≈ 34.7 µM)
IC50 [2]: 8.48 µg/mL (≈ 34.7 µM)

C=C[C@@]1(C)Cc2occ(C)c2[C@@H]2OC(=O)C(=C)[C@@H]21 [ISOLINDERALACTONE]
Emax [6]: 100%
IC50 [4]: 0.3 µM
Activity (RAW264.7): Toxic
CC50 at 3 h [5]: 66.4 µM

— ChEMBL document CHEMBL1926624, “Secondary metabolites from the roots of Neolitsea daibuensis and their anti-inflammatory activity” (J Nat Prod, 2011)
